How the values were obtained:
[1] = Drug uptake in C57BL/6NCrlCrlj mouse CSF at 10 mg/kg, po administered as single dose measured after 1 hr by LC-MS/MS analysis; format: ADME, organism-based, Cerebrospinal fluid; settings: read-out: Drug uptake
Outline: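 Male C57BL/6NCrlCrlj mice given a single 10 mg/kg oral dose as a suspension in 0.5% aqueous methylcellulose. At 1 or 3 h, under pentobarbital anesthesia, CSF was taken from the cisterna magna and then blood from the abdominal aorta (spun to plasma). Samples were acetonitrile-precipitated with deuterated internal standard and run by LC-MS/MS. Values are mean with SEM.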

[2] = Plasma protein binding in C57BL/6N mouse at 10 mg/kg, po administered as single dose by equilibrium dialysis method; format: ADME, organism-based; settings: read-out: PPB (converted)
[3] = system: Mus musculus; test: Sleep promoting activity in C57BL/6NCrlCrlj mouse assessed as reduction in wakefulness time at 10 mg/kg, po administered immediately prior to beginning of dark cycle measured during first 3 hrs after drug administration by electroencephalogram/electromyogram analysis (reference value: 116.7 min); format: functional
Outline: (§1)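 Male C57BL/6NCrlCrlj mice implanted with EEG/EMG electrodes were dosed orally in 10% Cremophor EL, 5% DMSO in saline just before lights-off (ZT12) and recorded from ZT12 to ZT20. Group sizes were n=6 dosed and n=7 vehicle. Stages were scored by software with blinded visual confirmation; cumulative first-3-h times are mean with SEM. Dunnett's test was run after one-way ANOVA.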

[4] = system: Mus musculus; test: Sleep promoting activity in C57BL/6NCrlCrlj mouse assessed as increase in REM sleep at 10 mg/kg, po administered immediately prior to beginning of dark cycle measured during first 3 hrs after drug administration by electroencephalogram/electromyogram analysis (reference value: 0.6 min); format: functional; outline: as §1
[5] = system: Mus musculus; test: Sleep promoting activity in C57BL/6NCrlCrlj mouse assessed as increase in REM sleep at 30 mg/kg, po administered immediately prior to beginning of dark cycle measured during first 3 hrs after drug administration by electroencephalogram/electromyogram analysis (reference value: 0.6 min); format: functional; outline: as §1
[6] = target: T1, Orexin/Hypocretin receptor type 1 (Homo sapiens, UniProt O43613); test: Binding affinity to human OX1R by radioligand displacement binding assay
T1 sequence (O43613 whole entry): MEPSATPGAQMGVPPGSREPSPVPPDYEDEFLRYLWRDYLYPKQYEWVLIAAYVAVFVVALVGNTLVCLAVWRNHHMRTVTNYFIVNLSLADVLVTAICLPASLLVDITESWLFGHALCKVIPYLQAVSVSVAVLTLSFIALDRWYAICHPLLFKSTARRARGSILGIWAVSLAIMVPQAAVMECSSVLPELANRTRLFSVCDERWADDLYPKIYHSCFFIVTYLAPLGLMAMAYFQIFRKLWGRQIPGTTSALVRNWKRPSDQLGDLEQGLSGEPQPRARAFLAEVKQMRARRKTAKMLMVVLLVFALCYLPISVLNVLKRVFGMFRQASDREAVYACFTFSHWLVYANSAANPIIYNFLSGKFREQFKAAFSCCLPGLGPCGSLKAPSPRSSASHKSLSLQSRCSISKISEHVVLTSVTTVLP
Outline: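 Ki values come from single experiments run in triplicate.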

[7] = target: CYP3A (Homo sapiens, UniProt P08684+P20815+P24462+Q9HB55); test: Time dependent inhibition of CYP3A in human liver microsomes assessed as enzyme activity using midazolam as substrate at 10 uM incubated for 30 mins prior to substrate addition for 10 mins by LC-MS/MS analysis; format: ADME; design: scale not given: the % may be the effect or the level left; settings: probe midazolam, read-out: Activity
Outline: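 Test compound at 10 μM preincubated 30 min at 37 °C with human liver microsomes (0.2 mg/mL), with or without an NADPH-generating system. Mixture then diluted 10-fold into a marker-substrate cocktail plus NADPH system and incubated 10 min at 37 °C. Midazolam served as the CYP3A probe. Metabolites measured by LC−MS/MS. Result is the residual activity with NADPH relative to without, as % of control.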

[8] = target: Cytochrome P450 2C19 (Homo sapiens, UniProt P33261); test: Inhibition of CYP2C19 in human liver microsomes using S-mephenytoin as susbtrate incubated for 30 mins prior to substrate addition for 10 mins by LC-MS/MS analysis; format: ADME
[9] = target: Cytochrome P450 2D6 (Homo sapiens, UniProt P10635); test: Inhibition of CYP2D6 in human liver microsomes using bufuralol as susbtrate incubated for 30 mins prior to substrate addition for 10 mins by LC-MS/MS analysis; format: ADME
[10] = target: T1, Orexin/Hypocretin receptor type 1; test: Binding affinity to human OX1R expressed in HEK-293 cells assessed as inhibition of orexin A-induced calcium accumulation by FLIPR assay; format: cell-based, HEK293
Outline: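 HEK-293 cells expressing human OX1R, seeded at 16000 cells/well and grown overnight at 37 °C, then loaded with Calcium 4 dye in HEPES buffer with 0.1% BSA (1 h at 37 °C, 15 min at RT). Compound was equilibrated 30 min at RT before orexin-A was added. Fluorescence read at ex 480/em 540 nm on FDSS6000; response taken as peak/baseline ratio. Orexin-A EC50 was determined in each experiment.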

[11] = system: Mus musculus; test: Sleep promoting activity in C57BL/6NCrlCrlj mouse assessed as reduction in wakefulness time at 30 mg/kg, po administered immediately prior to beginning of dark cycle measured during first 3 hrs after drug administration by electroencephalogram/electromyogram analysis (reference value: 116.7 min); format: functional; outline: as §1
[12] = AUC (0 to infinity) in C57BL/6NCrlCrlj mouse at 1 mg/kg, iv by LC-MS/MS analysis; format: ADME, organism-based; design: dose 1 mg/kg, time infinity, route intravenous; settings: in vivo
Outline: (§2)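 Male C57BL/6NCrlCrlj mice dosed intravenously at 1 mg/kg in 10% DMSO in water. Blood was taken from the tail vein at set time points and spun to plasma. Concentrations were measured by LC-MS/MS (MRM, positive mode) against a 1/x²-weighted standard curve with internal standard. Parameters came from noncompartmental analysis.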

[13] = Half life in C57BL/6NCrlCrlj mouse at 1 mg/kg, iv by LC-MS/MS analysis; format: ADME, organism-based; settings: in vivo; outline: as §2
[14] = Oral bioavailability in C57BL/6NCrlCrlj mouse at 10 mg/kg by LC-MS/MS analysis; format: ADME, organism-based; settings: in vivo
Outline: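 Oral dose of 10 mg/kg in 10% Cremophor EL, 5% DMSO in saline; intravenous reference of 1 mg/kg in 10% DMSO in water; male C57BL/6NCrlCrlj mice. Tail-vein plasma was quantified by LC-MS/MS. F% = (mean AUC0–inf po/dose po)/(mean AUC0–inf iv/dose iv) × 100.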

[15] = AUC (0 to infinity) in C57BL/6NCrlCrlj mouse at 30 mg/kg, po by LC-MS/MS analysis; format: ADME, organism-based; design: dose 30 mg/kg, time infinity, route oral; settings: in vivo
[16] = Half life in C57BL/6NCrlCrlj mouse at 30 mg/kg, po by LC-MS/MS analysis; format: ADME, organism-based; settings: in vivo
[17] = Oral bioavailability in C57BL/6NCrlCrlj mouse at 30 mg/kg by LC-MS/MS analysis; format: ADME, organism-based; settings: in vivo

Chain of Cytochrome P450 2C19 (P33261 whole entry): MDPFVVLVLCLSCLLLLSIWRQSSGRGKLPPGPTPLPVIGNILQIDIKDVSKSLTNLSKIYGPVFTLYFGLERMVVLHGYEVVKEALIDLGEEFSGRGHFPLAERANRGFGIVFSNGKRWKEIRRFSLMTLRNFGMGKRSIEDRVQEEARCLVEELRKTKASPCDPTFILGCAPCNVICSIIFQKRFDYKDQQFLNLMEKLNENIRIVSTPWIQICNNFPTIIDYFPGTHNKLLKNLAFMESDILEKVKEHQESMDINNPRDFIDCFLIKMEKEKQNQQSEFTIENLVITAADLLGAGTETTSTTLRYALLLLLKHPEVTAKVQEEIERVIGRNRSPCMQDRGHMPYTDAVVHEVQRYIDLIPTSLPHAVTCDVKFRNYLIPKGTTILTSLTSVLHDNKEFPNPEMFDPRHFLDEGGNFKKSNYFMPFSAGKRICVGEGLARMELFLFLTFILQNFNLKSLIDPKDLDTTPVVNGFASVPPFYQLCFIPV
Chain of Cytochrome P450 2D6 (P10635 whole entry): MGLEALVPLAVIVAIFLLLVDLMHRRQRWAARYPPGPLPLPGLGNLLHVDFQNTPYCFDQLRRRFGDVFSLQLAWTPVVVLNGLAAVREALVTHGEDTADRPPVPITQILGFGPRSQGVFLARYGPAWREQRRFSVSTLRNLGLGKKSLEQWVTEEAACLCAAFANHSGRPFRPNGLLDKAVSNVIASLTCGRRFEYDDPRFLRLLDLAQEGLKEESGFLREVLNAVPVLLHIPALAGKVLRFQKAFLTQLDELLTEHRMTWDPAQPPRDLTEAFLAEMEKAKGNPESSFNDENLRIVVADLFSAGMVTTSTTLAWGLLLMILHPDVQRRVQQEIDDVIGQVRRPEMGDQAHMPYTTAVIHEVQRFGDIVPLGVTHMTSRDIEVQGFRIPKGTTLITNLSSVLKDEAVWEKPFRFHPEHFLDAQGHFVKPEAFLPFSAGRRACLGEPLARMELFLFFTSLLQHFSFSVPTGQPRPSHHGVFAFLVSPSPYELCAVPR

## Cc1ncc(OC[C@@]2(c3cccc(F)c3)C[C@H]2C(=O)Nc2ccc(F)cn2)c(C)n1 [LEMBOREXANT]
[1]
  concentration at 1 h: 32.8 nM
[2]
  fraction unbound: 0.148
[3]
  Time: 77.1 min
[4]
  Time: 3.6 min
[5]
  Time: 9.3 min
[6]
  Ki: 6 nM
[7]
  activity at 10 min, 10 µM: 76%
[8]
  IC50: > 20000 nM
[9]
  IC50: > 20000 nM
[10]
  Ki: 5.7 nM
[11]
  Time: 75.3 min
[12]
  AUC(0-inf): 1030 ng·h/mL
[13]
  half-life: 2.16 h
[14]
  bioavailability: 18.5%
[15]
  AUC(0-inf): 4130 ng·h/mL
[16]
  half-life: 1.94 h
[17]
  bioavailability: 13.4%

— ChEMBL document CHEMBL3585325, “Discovery of (1R,2S)-2-{[(2,4-Dimethylpyrimidin-5-yl)oxy]methyl}-2-(3-fluorophenyl)-N-(5-fluoropyridin-2-yl)cyclopropanecarboxamide (E2006): A Potent and Efficacious Oral Orexin Receptor Antagonist” (J Med Chem, 2015)
